Source: PubChem (several laboratories)
KCC2 mod: modulates chloride dependent transport by human KCC2; 190,000 tested, 2.2% active; Q9H2X9; AID 1456; B-score of Tl+ flux slope (higher = more flux/activation; lower = inhibition) at 10 µM; KCC2 cells, thallium flux FluoZin-2 fluorescence;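 active means thallium flux slope and its plate-corrected score both differing from the plate sample mean at a set confidence after two filtering rounds, in either direction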;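 further: slope of fluorescence scaled to starting intensity during 10 to 20 s after thallium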
hERG rescue: shields human hERG channel from block by proarrhythmic agents | CHO-hERG, FluxOR thallium flux, dofetilide IC70 present | 310,000 tested, 0.51% active | Q12809 | activation (rescue from dofetilide block), less the hit threshold, % at 10 µM | AID 1511;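 active means activation above the mean of controls blocked by dofetilide plus 5 SD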;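 further: thallium influx through hERG after potassium depolarization seen as dye fluorescence rise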
KCNK9 block: blocks the human KCNK9 two-pore domain potassium channel. HEK293 KCNK9, FluxOR thallium flux fluorescence; active compounds read low. AID 488922. B-score at 10 µM. 310,000 tested, 1.2% active;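 active means ratio B-score over 3 SD below the library mean, with starting fluorescence within 5 SD of its mean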;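 further: negative B-score means less thallium flux so channel inhibition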
Target sequence (Q9NPC2 whole entry, looked up, the tested form may be a part): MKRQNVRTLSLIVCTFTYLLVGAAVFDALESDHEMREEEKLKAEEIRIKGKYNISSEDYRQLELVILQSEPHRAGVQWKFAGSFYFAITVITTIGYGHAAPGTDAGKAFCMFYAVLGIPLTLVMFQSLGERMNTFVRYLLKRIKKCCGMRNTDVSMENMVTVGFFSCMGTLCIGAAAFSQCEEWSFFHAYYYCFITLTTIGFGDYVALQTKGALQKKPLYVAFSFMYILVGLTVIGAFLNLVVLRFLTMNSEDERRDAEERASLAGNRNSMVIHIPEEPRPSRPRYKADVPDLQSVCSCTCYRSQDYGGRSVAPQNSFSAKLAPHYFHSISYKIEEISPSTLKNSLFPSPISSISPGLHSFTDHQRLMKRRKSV
KCNK3 inh: human KCNK3 channel inhibition, primary screen | CHO-KCNK3 thallium flux, FluxOR fluorescence; active compounds read low | 340,000 tested, 0.84% active | B-score at 10 µM;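 active means B-score under library mean minus 4 SD, starting fluorescence ratio at most library mean plus 5 SD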;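 further: more negative B-score means stronger inhibition of thallium flux through KCNK3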
KCNQ1 block: human KCNQ1 channel inhibition; 310,000 tested, 1.3% active; CHO-K1 KCNQ1, FluxOR thallium flux fluorescence; active compounds read high; AID 2642; B-score at 10 µM;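 active means compounds whose thallium flux B-score, printed positive for inhibition, exceeds three library SD while starting fluorescence stays within three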;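 further: channel opened by potassium depolarization with thallium stimulus after 20 min compound exposure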
KCNQ1 act: potentiators or activators of human KCNQ1 potassium channel; P51787; CHO-K1 KCNQ1, thallium flux FluxOR fluorescence; active compounds read high; AID 2648; B-score at 10 µM; 310,000 tested, 0.35% active;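 active means fluorescence ratio B-score, a plate-corrected score, at least three library SD, with initial intensity B-score within 5 SD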
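Material: CHO-K1 cells stably expressing KCNQ1. Medium: assay buffer for compound exposure, DMSO matched across wells. Reagent: K+/Tl+ depolarizing stimulus. Compound dosing: single-concentration screen. Times: 37 °C overnight plating, 90-min dark dye load, 20-min compound pretreatment. Technique: FluxOR Tl+ flux fluorescence.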
KCNK9 block conf: human KCNK9 inhibitor confirmation; AID 492992; inhibition, % at 10 µM; HEK293 KCNK9 cells, FluxOR thallium flux fluorescence; 4,900 tested, 43% active; shares compounds with KCNK9 block;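 active means thallium signal inhibited by more than 5 SD of the compound-free buffer control wells, on both duplicate plates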;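 further: 0% = assay buffer control wells without compound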
Kir21 sel: mouse Kir2.1 off-target activity of KCNK9 modulators; shares compounds with KCNK9 block; Kir2.1 cells, FluxOR thallium flux fluorescence; inhibition, % at 10 µM; 4,900 tested, 4% active; AID 492993;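 active means thallium signal drop more than 5 SD beyond the mean of the no-compound control wells, seen in both duplicate plates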;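 further: signal is fluorescence rise after thallium addition divided by baseline fluorescence; plate controls were assay buffer only for no effect and full block by chlorpromazine control for full effect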
HEK293 Tl ctr: second counter-screen for KCNK9 modulators: effect in non-induced cells | non-induced KCNK9-HEK293, FluxOR thallium flux | 4,900 tested, 40% active | shares compounds with KCNK9 block | inhibition, % at 10 µM;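 active means thallium signal drop beyond 5 SD of the untreated control mean, on both duplicate plates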;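 further: plate controls were buffer only IC0 wells for no effect and SID17386958 at its maximal inhibitory level for full effect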
* hit, by the source's call; i = inactive; / = not tested or not shown. In the library only some 4.1% were active in any assay of this set; here they are far more common.

SMILES | KCC2 mod | hERG rescue | KCNK9 block | KCNK3 inh | KCNQ1 block | KCNQ1 act | KCNK9 block conf | Kir21 sel | HEK293 Tl ctr
O=C(Nc1nc2ccccc2s1)c1cc(-c2ccccc2)nn1-c1ccccc1 | 1.4 | -3 | i | i | i | i | / | / | /
Cc1ccc(S(=O)(=O)NCC(=O)N(CC2CCCO2)C(C(=O)NCC2CCCO2)C(C)C)cc1 (stereo not drawn) | / | -4 | i | i | i | i | / | / | /
N#Cc1nc(-c2ccc(F)cc2)oc1N1CCC(C(N)=O)CC1 | / | -5 | i | i | i | i | / | / | /
CCOc1ccc(Oc2ccc(C(F)(F)F)cc2NC(=O)C2=COCCO2)cc1 | / | / | / | i | / | / | / | / | /
Cc1nn(-c2ccccc2)c(Cl)c1C(=O)OCC(=O)NCCc1ccc(S(N)(=O)=O)cc1 | / | / | / | i | / | / | / | / | /
CC(Sc1nc(N)cc(=O)[nH]1)C(=O)Nc1sc2c(c1C#N)CCCC2 (stereo not drawn) | -0.98 | -7 | i | i | i | i | / | / | /
O=C1Nc2ccccc2/C1=N/N=C/c1cccc(O)c1 | / | -8 | i | i | i | i | / | / | /
Cc1ccc(NS(=O)(=O)c2c(C)[nH]c(C)c2C(=O)N2CCCCC2)cc1Cl | / | -9 | i | i | i | i | / | / | /
CCOC(=O)c1ccc(NC2c3ccccc3C(=O)N2c2ccc(C)cn2)cc1 (stereo not drawn) | -0.21 | -7 | i | i | i | i | / | / | /
COc1cc(S(=O)(=O)N2CCN(Cc3ccc4c(c3)OCO4)CC2)c(C)cc1C | 0.37 | -7 | i | i | i | i | i | i | i
CCOC(=O)c1sc(NC(=O)c2ccncc2)c(C#N)c1C | -2.1 | -10 | i | i | i | i | / | / | /
O=C(CSc1nc2ccccc2s1)N1CCN(C(=O)c2ccco2)CC1 | -0.016 | -8 | i | i | i | i | / | / | /
CCOc1ccc(C(=O)NCc2ccco2)cc1OC | / | -2 | i | i | i | i | / | / | /
Clc1cccc(Cl)c1CSc1nnc(/C=C/c2ccccc2)o1 | -0.61 | -11 | i | i | i | i | i | i | 29%*
Cn1c(=O)c2c(ncn2CC(=O)NC[C@H]2O[C@@H](n3cnc4c(N)ncnc43)[C@H](O)[C@@H]2O)n(C)c1=O | / | / | / | i | / | / | / | / | /
NNc1ccc(Cl)c(C(=O)O)c1 | 0.027 | -8 | i | i | i | i | / | / | /
O=C(NCCC(=O)N1CCc2ccccc21)c1ccccc1Cl | / | -2 | i | i | i | i | / | / | /
Cc1cc(C)c(C(=O)OCC(=O)Nc2cccc(S(=O)(=O)N3CCCCC3)c2)c(C)c1 | / | -19 | i | i | 6* | i | i | i | i
Cc1ccccc1[C@@H](NC(=O)OC(C)(C)C)C(=O)OC(C)(C)C | / | / | / | i | / | / | / | / | /
COc1cccc(/C=C2\SC(=S)N(C(Cc3ccccc3)C(=O)O)C2=O)c1 (stereo not drawn) | -2.1 | -11 | i | i | i | i | i | i | i
NC(=O)C1CCN(C(=O)CCSCc2ccc(Cl)c(Cl)c2)CC1 | / | -1 | i | i | i | i | / | / | /
CCn1c(C(=O)N2CCc3ccccc3C2)cc2sccc21 | -0.32 | -11 | i | i | i | i | i | i | i
CCCCCC[n+]1c(-c2ccccc2)csc1Nc1ccccc1 | -0.18 | -4 | i | i | i | i | / | / | /
CCc1cccc(CC)c1NC(=O)COC(=O)c1cccc(S(=O)(=O)N2CCc3ccccc3C2)c1 | -0.025 | -7 | -9.1* | i | i | i | 56%* | i | 34%*
CCOC(=O)c1c(C)[nH]c(C)c1C(=O)CSc1nc2ccccc2c(=O)n1-c1ccccc1C | -1.3 | -12 | -9.6* | i | i | i | 32%* | i | 34%*
